# Measurements reported in paper PMC8585696 (Immunity, 2021).
# Columns and labels:
# GP1bα [1] = experiment: GP1bα pulldown from human platelet lysates; type: binding; settings: 60 μg biotinylated bait, 1 h, 4°C, western blot; Figure 4E
# [2] = tested on: human platelets (platelet-rich plasma); experiment: platelet aggregation assay; type: cell-based; settings: collagen 2.5 μg/mL or increasing candidalysin, 5 min, Figure S4G
# C57BL/6 mice [3] = experiment: BALF inflammatory cell counts; type: in vivo, mouse; settings: C. albicans intranasal, inhibitor 10 or 20 μg/kg i.p., Figure 2I
# C57BL/6 mice [4] = experiment: cytokines from lung by ELISA; type: in vivo, mouse
# Method in brief: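 C57BL/6 mice received 1 × 10^5 viable C. albicans intranasally every other day for 8 challenges. Fungal cells were thawed (>95% viable), washed and suspended in normal saline. Dkk-1 inhibitor (10 or 20 μg/kg) or recombinant mouse Dkk-1 (5 μg/kg) was given i.p. at each challenge. Lungs were taken 24 h after the last challenge, and cytokines in lung homogenate supernatants were measured by ELISA (TMB, 450 nm).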
# C. albicans = experiment: lung fungal burden; type: in vivo
# Method in brief: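 Whole-lung C. albicans CFU was counted in C57BL/6 mice 24 h after the last of 8 intranasal challenges (1 × 10^5 viable cells in saline, every other day). Dkk-1 inhibitor or recombinant mouse Dkk-1 (5 μg/kg) was given i.p. together with each challenge.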
# Dkk-1 = settings: ref Chae et al., 2016; cited from earlier work
# GP1bα [5] = settings: through the A1 domain; ref Azuma et al., 1991; cited from earlier work
# C57BL/6 mice [6] = experiment: airway hyperresponsiveness; type: in vivo, mouse; settings: ece1Δ/Δ C. albicans intranasal; Dkk-1 5 μg/kg i.p.; Figure 3B
# [7] = tested on: GATA3^+ Th2 and RORγt^+ Th17 cells; experiment: lung T cell quantitation by flow cytometry; type: in vivo, mouse; settings: ece1Δ/Δ C. albicans intranasal; Dkk-1 5 μg/kg i.p.; Figures 3F, 3G
# Method in brief: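 Mice were challenged with C. albicans (1 × 10^5 viable cells) intranasally every other day ×8, with recombinant mouse Dkk-1 (5 μg/kg i.p.) at each challenge, and analyzed 24 h after the final challenge. Erythrocytes in total lung cells were lysed with ACK. Cells were stained for live/dead, CD45, CD3 and CD4, split into 3 groups, fixed and permeabilized, then stained for T-bet, GATA3 or RORγt. Results are given as percentages and absolute counts.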
# C57BL/6 mice [8] = experiment: allergic airway disease overall; type: in vivo, mouse; settings: intraperitoneal route, no fungus; data not shown
molecule,measurement,setting,value
IFKIIISKIQIVMGLNGIPIKVAGSQNIGMI [scrambled control (SC) peptide],association with GP1bα from human platelet lysates,GP1bα [1],but not its scrambled control peptide
collagen,platelet aggregation in vitro,[2],in marked contrast to the activating GPIIb/IIIa ligand collagen
NCC1CCN(c2nccc(-c3ccc4ccccc4c3)n2)CC1 [WAY 262611],BALF eosinophilia under Dkk-1 inhibitor,C57BL/6 mice [3],most notably reducing BALF eosinophilia
same,BALF inflammatory cell recruitment under Dkk-1 inhibitor,C57BL/6 mice [3]; dose-dependent,progressively reduced
same,secretion of IL-17 from whole lung under Dkk-1 inhibitor,"C57BL/6 mice [4]; C. albicans intranasal, inhibitor 10 or 20 μg/kg i.p., Figure 2J",inhibited secretion of IL-17
same,"secretion of IL-1β, IL-6 and TNF under Dkk-1 inhibitor","C57BL/6 mice [4]; C. albicans intranasal, inhibitor 10 or 20 μg/kg i.p., Figure 2K",not significantly affected
same,lung fungal burden under Dkk-1 inhibitor,"C. albicans; C. albicans intranasal, inhibitor i.p., Figure 2N",markedly elevated lung fungal burdens
same,block of Dkk-1 in vivo,Dkk-1,previously shown to block this peptide in vivo
"VWF A1A2A3 tridomain: recombinant human VWF A1, A2, A3 domains (Q1238-G1874) expressed in HEK293",binding of VWF fragment to GP1bα,GP1bα [5],binds GP1bα through the A1 domain
"Dkk-1: recombinant mouse Dkk-1 (5897-DK-010, R&D systems), Wnt pathway antagonist (protein, UniProt O54908 32-272, looked up) Dickkopf-related protein 1: TLNSVLINSNAIKNLPPPLGGAGGQPGSAVSVAPGVLYEGGNKYQTLDNYQPYPCAEDEECGSDEYCSSPSRGAAGVGGVQICLACRKRRKRCMRHAMCCPGNYCKNGICMPSDHSHFPRGEIEESIIENLGNDHNAAAGDGYPRRTTLTSKIYHTKGQEGSVCLRSSDCAAGLCCARHFWSKICKPVLKEGQVCTKHKRKGSHGLEIFQRCYCGEGLACRIQKDHHQASNSSRLHTCQRH",airway hyperresponsiveness with exogenous Dkk-1,C57BL/6 mice [6],significantly enhanced airway hyperresponsiveness
same,"secretion of lung Th2 cytokines, especially IL-4, and IL-17 with exogenous Dkk-1","C57BL/6 mice [4]; ece1Δ/Δ C. albicans intranasal, Dkk-1 5 μg/kg i.p., Figure 3D",markedly enhanced
same,secretion of innate pro-inflammatory cytokines with exogenous Dkk-1,"C57BL/6 mice [4]; ece1Δ/Δ C. albicans intranasal, Dkk-1 5 μg/kg i.p., Figure 3E",did not influence the secretion of innate pro-inflammatory cytokines
same,recruitment to lung of GATA3^+ Th2 and RORγt^+ Th17 cells with exogenous Dkk-1,[7],markedly increase recruitment to lung
same,fungal lung burden with exogenous Dkk-1,"C. albicans; ece1Δ/Δ C. albicans intranasal, Dkk-1 5 μg/kg i.p., Figure 3H",significantly reduced
same,"indices of allergic airway disease, Dkk-1 alone",C57BL/6 mice [8],no effect on any index of allergic airway disease
